From ChEMBL document CHEMBL1133671, “Synthesis and SAR of new 5-phenyl-3-ureido-1,5-benzodiazepines as cholecystokinin-B receptor antagonists” (J Med Chem, 2000) come the findings set out here.

One experiment is filed under the species Cavia porcellus. Kind of experiment: Selectivity factor between CCK-B and CCK-A receptors.
Experiment [1] addresses T1, Cholecystokinin receptor type A (Rattus norvegicus, UniProt P30551).
T1 sequence (P30551 whole entry): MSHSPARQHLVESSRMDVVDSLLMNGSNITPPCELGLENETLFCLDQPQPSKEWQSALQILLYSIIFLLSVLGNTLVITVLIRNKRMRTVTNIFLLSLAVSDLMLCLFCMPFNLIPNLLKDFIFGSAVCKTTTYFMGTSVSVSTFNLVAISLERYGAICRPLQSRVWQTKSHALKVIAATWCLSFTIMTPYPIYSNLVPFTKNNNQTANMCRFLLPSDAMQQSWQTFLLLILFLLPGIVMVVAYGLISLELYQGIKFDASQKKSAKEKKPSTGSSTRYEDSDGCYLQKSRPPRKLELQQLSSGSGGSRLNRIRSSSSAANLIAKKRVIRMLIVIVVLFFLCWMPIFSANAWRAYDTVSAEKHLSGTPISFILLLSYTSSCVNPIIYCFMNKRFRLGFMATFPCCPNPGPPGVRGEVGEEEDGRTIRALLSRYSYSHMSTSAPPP
Kind of experiment: In vitro inhibition of binding of [3H]pCCK-8 against Cholecystokinin type A receptor of rat pancreatic membranes. The experiment is classed as cell membranes, Membrane. In short, it runs like this:
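Radioligand displacement of [3H]CCK-8S from membranes: rat pancreas for the CCK-A receptor and guinea-pig cerebral cortex for the CCK-B receptor, using slightly modified published methods. Values are means of n experiments.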

The target of experiment [2] is T1, Cholecystokinin receptor type A. Description: Inhibition by displacing [3H]CCK-8S against Cholecystokinin type A receptor of rat pancreatic membranes.
Experiment [3] deals with Rattus norvegicus. Kind of experiment: Anxiolytic effect in the rat social interaction test against FG 7142, when administered intraperitoneally. The class given is functional. As to conditions: ip.
The species entered for experiment [4] is Rattus norvegicus. Kind of experiment: pKB determined against pentagastrin-induced acid secretion in isolated rat gastric mucosa. The experiment is classed as functional. In short, it runs like this:
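Isolated rat gastric mucosa used as a gastrin-receptor preparation; acid secretion stimulated with pentagastrin and antagonism expressed as pKB.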

For experiment [5], the system named is Rattus norvegicus. Kind of experiment: Anxiolytic effect in the rat social interaction test, when administered orally (po). The experiment is classed as functional.
Experiment [6] has as its system Mus musculus. Description: Anxiolytic effect in the mouse black / white box model, when administered intravenously. The experiment is classed as functional. As to conditions: iv. The gist of the method:
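Naive mice were placed in an activity box with a brightly illuminated section, and the time they spent there was recorded. The effect was assessed over a dose series and reported as an ED50.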

Experiment [7] concerns Mus musculus. Description: Anxiolytic effect in the mouse black / white box model, when administered orally (po). The experiment is classed as functional. In short, it runs like this: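 Naive mice placed in an activity box with a brightly illuminated section. The read-out was the time the mice remained in the lit section. Dose-related effects were assessed, and an ED50 value was derived.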

Experiment [8] has as its target T2, Cholecystokinin receptor type A (Cavia porcellus) (UniProt Q63931).
T2 sequence (whole entry): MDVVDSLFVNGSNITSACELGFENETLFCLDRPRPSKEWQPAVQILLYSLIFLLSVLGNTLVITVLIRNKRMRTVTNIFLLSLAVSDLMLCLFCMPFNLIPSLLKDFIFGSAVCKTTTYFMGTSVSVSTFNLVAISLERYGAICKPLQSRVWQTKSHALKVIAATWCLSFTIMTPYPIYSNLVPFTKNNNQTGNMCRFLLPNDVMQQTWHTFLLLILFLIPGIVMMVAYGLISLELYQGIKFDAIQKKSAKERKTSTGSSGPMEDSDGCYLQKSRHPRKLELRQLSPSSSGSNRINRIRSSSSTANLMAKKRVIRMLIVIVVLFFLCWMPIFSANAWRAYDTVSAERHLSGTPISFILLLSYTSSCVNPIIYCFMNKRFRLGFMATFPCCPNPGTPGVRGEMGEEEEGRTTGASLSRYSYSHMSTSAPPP

In experiment [9] the target is T2, Cholecystokinin receptor type A (Cavia porcellus). As to conditions: Gall bladder.
For experiment [10], the target named is T3, Gastrin/cholecystokinin type B receptor (Homo sapiens) (UniProt P32239).
T3 sequence (whole entry): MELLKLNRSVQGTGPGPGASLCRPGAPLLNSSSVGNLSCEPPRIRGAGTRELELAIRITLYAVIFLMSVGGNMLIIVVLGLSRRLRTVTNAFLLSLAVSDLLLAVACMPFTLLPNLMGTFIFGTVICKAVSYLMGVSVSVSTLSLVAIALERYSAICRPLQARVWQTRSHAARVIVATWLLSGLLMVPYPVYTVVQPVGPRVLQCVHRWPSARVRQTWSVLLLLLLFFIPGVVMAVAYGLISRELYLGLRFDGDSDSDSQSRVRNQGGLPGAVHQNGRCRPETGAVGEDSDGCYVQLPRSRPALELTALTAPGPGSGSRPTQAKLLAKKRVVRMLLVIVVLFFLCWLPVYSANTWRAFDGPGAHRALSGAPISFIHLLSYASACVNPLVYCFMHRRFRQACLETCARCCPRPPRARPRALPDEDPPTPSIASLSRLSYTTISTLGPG
As to conditions: Cavia porcellus.

Each structure is given as a SMILES string.

As for `O=C(Nc1ccc(O)cc1)NC1C(=O)N(CC23C[C@H]4C[C@@H](C2)C[C@@H](C3)C4)c2ccccc2N(c2ccccc2)C1=O` (single isomer, unassigned; (+)), in the experiment listed under Cavia porcellus, the Ratio stood at 30900. This compound also showed a Ki in experiment [1] of 20400 nM.

Take `O=C(Nc1ccccc1)NC1C(=O)N(CC23C[C@H]4C[C@@H](C2)C[C@@H](C3)C4)c2ccccc2N(c2ccccc2)C1=O` (single isomer, unassigned; (+)) [listing 1 of 2 here]: the values for the Ki in experiment [2] and in experiment [1] were 1480 nM and 1620 nM, respectively. Further, the median effective dose (ED50) with Rattus norvegicus [3] was 10 µg/kg; with Rattus norvegicus [5] it was 1.6 µg/kg; with Mus musculus [6], 0.03 µg/kg; in the experiment with Mus musculus [7] it was 0.05 µg/kg. Besides, the negative logarithm of the KB (pKB) in the experiment listed under Rattus norvegicus [4] is 7.4.

Regarding `O=C(Nc1cccc(O)c1)NC1C(=O)N(CC23C[C@H]4C[C@@H](C2)C[C@@H](C3)C4)c2ccccc2N(c2ccccc2)C1=O` (single isomer, unassigned; (+)), the Ratio in the experiment listed under Cavia porcellus was 550. In experiment [1], this compound gave a Ki of 1580 nM.

Regarding `Nc1cccc(NC(=O)NC2C(=O)N(CC34C[C@H]5C[C@@H](C3)C[C@@H](C4)C5)c3ccccc3N(c3ccccc3)C2=O)c1` (single isomer, unassigned; (+)), the Ratio in the experiment filed under Cavia porcellus is 13800. Besides, in experiment [1], the inhibition constant Ki is 4070 nM.

On to `O=C(Nc1cccc(C(=O)OCCN2CCOCC2)c1)NC1C(=O)N(CC23C[C@H]4C[C@@H](C2)C[C@@H](C3)C4)c2ccccc2N(c2ccccc2)C1=O` (single isomer, unassigned; (+)), for which, in the experiment listed under Cavia porcellus, the Ratio came out at 603. In experiment [1], this compound had a Ki of 339 nM.

Take `O=C(Nc1cccc(CO)c1)NC1C(=O)N(CC23C[C@H]4C[C@@H](C2)C[C@@H](C3)C4)c2ccccc2N(c2ccccc2)C1=O` (single isomer, unassigned; (+)): the Ratio in the experiment filed under Cavia porcellus amounted to 12000. This compound also showed a Ki in experiment [1] of 2140 nM.

On to `CCOC(=O)CCCOc1ccc(NC(=O)NC2C(=O)N(CC34C[C@H]5C[C@@H](C3)C[C@@H](C4)C5)c3ccccc3N(c3ccccc3)C2=O)cc1` (single isomer, unassigned; (+)), for which the Ratio in the experiment listed under Cavia porcellus is above 1900. In experiment [1], this compound gave a Ki above 10000 nM.

Regarding `O=C(Nc1ccccc1)NC1C(=O)N(CC23C[C@H]4C[C@@H](C2)C[C@@H](C3)C4)c2ccccc2N(c2ccccc2)C1=O` (single isomer, unassigned; (+)) [listing 2 of 2 here], the pKB in experiment [8] was 5.9; in [9] it was 5.8; in experiment [10] it was 8.9.

On to `Cc1cccc(NC(=O)N[C@@H]2N=C(c3ccccc3)c3ccccc3N(C)C2=O)c1` [L-365260], for which, in experiment [2], the Ki is 0.148 nM.

Usually Ki stands for the dissociation constant of the complex between target and ligand, obtained from inhibition or displacement. What is called ED50 is the dose at which the effect has come halfway, by size or by number of responders. The term pKB denotes −log10 of the KB, conventionally taken in molar units. A low value points to a high KB.
